# Measurements: ChEMBL document CHEMBL5329156, “Discovery and development of novel substituted monohydrazides as potent antifungal agents” (RSC Med Chem, 2023)
# Calls of active or inactive are those of the source. The calls are words filed in the database; no cut-off is given here.
# Legend:
# Candida albicans [1] = test: Antifungal activity against itraconazole/fluconazole susceptible Candida albicans ATCC MYA-2876 assessed as fungal growth inhibition by double dilution method; assay type: functional
# Procedure, shortened: (§1)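 Broth microdilution after CLSI M27-A3/M38-A2 with minor modifications. A single colony was grown overnight in YPD at 35 °C with shaking at 200 rpm. Cells were mixed 1:1 with compound (final 0.06-31.3 µg/mL, from DMSO stocks) and incubated 48 h at 35 °C.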
# Candida albicans [2] = test: Antifungal activity against itraconazole/fluconazole resistant Candida albicans ATCC 90819 assessed as fungal growth inhibition by double dilution method; assay type: functional; procedure, shortened: as §1
# HEK293 = test: Cytotoxicity against human HEK-293 cells assessed as reduction in cell viability at 31.3 microg/ml; assay type: toxicity, cell-based; settings: dose 31.3 µg/ml
# Procedure, shortened: (§2)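 Cells in DMEM with 10% FBS and 1% Pen/Strep, seeded at 10,000 cells/well and held overnight at 37 °C, 5% CO2. Compounds added at final 31.3-0.12 µg/mL (0.05% DMSO vehicle) for 24 h. Resazurin then added for 6 h; fluorescence read at ex 560/em 590. Triton X-100 1% as positive control; values normalized to vehicle. Run in quadruplicate.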
# Aspergillus fumigatus [3] = test: Antifungal activity against Aspergillus fumigatus NRRL 5109 assessed as fungal growth inhibition by double dilution method; assay type: functional
# Candida albicans [4] = test: Antifungal activity against itraconazole/fluconazole resistant Candida albicans ATCC MYA-1003 assessed as fungal growth inhibition by double dilution method; assay type: functional; procedure, shortened: as §1
# J774.A1 = test: Cytotoxicity against J774A.1 cells assessed as reduction in cell viability at 31.3 microg/ml; assay type: toxicity, cell-based; settings: mouse, dose 31.3 µg/ml; procedure, shortened: as §2
# Nakaseomyces glabratus [5] = test: Antifungal activity against Candida glabrata ATCC 2001 assessed as fungal growth inhibition by double dilution method; assay type: functional
# Procedure, shortened: (§3)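 Broth microdilution after CLSI M27-A3/M38-A2 with minor changes. Single colony grown overnight in YPD at 35 °C, 200 rpm. Compound final range 0.06-31.3 µg/mL; incubated 48 h at 35 °C.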
# Candida albicans [6] = test: Antifungal activity against Candida albicans ATCC 10231 assessed as fungal growth inhibition by double dilution method; assay type: functional; procedure, shortened: as §3
# Aspergillus terreus = test: Antifungal activity against Aspergillus terreus ATCC MYA-3633 assessed as fungal growth inhibition by double dilution method; assay type: functional
# [7] = Cytotoxicity against human HepG2 cells assessed as cell survival at 31.3 microg/ml relative to control; assay type: toxicity, cell-based; settings: at 31.3 µg/mL, read-out: Activity; procedure, shortened: as §2
# Aspergillus flavus = test: Antifungal activity against Aspergillus flavus ATCC MYA-3631 assessed as fungal growth inhibition by double dilution method; assay type: functional
# Pichia kudriavzevii [8] = test: Antifungal activity against Pichia kudriavzevii ATCC 6258 assessed as fungal growth inhibition by double dilution method; assay type: functional; procedure, shortened: as §3
# Candida albicans [9] = test: Antifungal activity against itraconazole/fluconazole resistant Candida albicans ATCC MYA-1237 assessed as fungal growth inhibition by double dilution method; assay type: functional; procedure, shortened: as §1
# Aspergillus fumigatus [10] = test: Antifungal activity against Aspergillus fumigatus NRRL 163 assessed as fungal growth inhibition by double dilution method; assay type: functional
# [Candida] auris [11] = Antifungal activity against Candida auris AR Bank # 0390 assessed as fungal growth inhibition by double dilution method; assay type: functional; settings: Candidozyma auris; procedure, shortened: as §3
# Aspergillus nidulans = test: Antifungal activity against Aspergillus nidulans ATCC 38163 assessed as fungal growth inhibition by double dilution method; assay type: functional
# Aspergillus fumigatus [12] = test: Antifungal activity against Aspergillus fumigatus NRRL 6113 assessed as fungal growth inhibition by double dilution method; assay type: functional
# Candida albicans [13] = test: Antifungal activity against itraconazole/fluconazole susceptible Candida albicans ATCC MYA-2310 assessed as fungal growth inhibition by double dilution method; assay type: functional; procedure, shortened: as §1
# Cryptococcus neoformans = test: Antifungal activity against Cryptococcus neoformans ATCC MYA-895 assessed as fungal growth inhibition by double dilution method; assay type: functional; procedure, shortened: as §3
# [Candida] auris [14] = Antifungal activity against Candida auris AR Bank # 0384 assessed as fungal growth inhibition by double dilution method; assay type: functional; settings: Candidozyma auris; procedure, shortened: as §3
# Nakaseomyces glabratus [15] = test: Antifungal activity against Candida glabrata ATCC 22019 assessed as fungal growth inhibition by double dilution method; assay type: functional; procedure, shortened: as §3
# Candida albicans [16] = test: Antifungal activity against Candida albicans ATCC 64124 assessed as fungal growth inhibition by double dilution method; assay type: functional; procedure, shortened: as §1
# [Candida] auris [17] = Antifungal activity against Candida auris AR Bank # 385 assessed as fungal growth inhibition by double dilution method; assay type: functional; settings: Candidozyma auris; procedure, shortened: as §3
# [Candida] auris [18] = Antifungal activity against Candida auris AR Bank # 383 assessed as fungal growth inhibition by double dilution method; assay type: functional; settings: Candidozyma auris; procedure, shortened: as §3
# Kodamaea ohmeri = test: Antifungal activity against Kodamaea ohmeri AR Bank # 396 assessed as fungal growth inhibition by double dilution method; assay type: functional; procedure, shortened: as §3
# [Candida] haemuloni [19] = Antifungal activity against Candida haemulonii AR Bank # 395 assessed as fungal growth inhibition by double dilution method; assay type: functional; settings: Candidozyma haemuli; procedure, shortened: as §3
# Pichia kudriavzevii [20] = test: Antifungal activity against Pichia kudriavzevii AR Bank # 397 assessed as fungal growth inhibition by double dilution method; assay type: functional; procedure, shortened: as §3
# [Candida] auris [21] = Antifungal activity against Candida auris AR Bank # 384 assessed as fungal growth inhibition by double dilution method; assay type: functional; settings: Candidozyma auris; procedure, shortened: as §3
# [Candida] auris [22] = Antifungal activity against Candida auris AR Bank # 388 assessed as fungal growth inhibition by double dilution method; assay type: functional; settings: Candidozyma auris; procedure, shortened: as §3
# [Candida] auris [23] = Antifungal activity against Candida auris AR Bank # 387 assessed as fungal growth inhibition by double dilution method; assay type: functional; settings: Candidozyma auris; procedure, shortened: as §3
# Candida duobushaemulonii [24] = test: Antifungal activity against Candida duobushaemulonii AR Bank # 394 assessed as fungal growth inhibition by double dilution method; assay type: functional; settings: Candidozyma duobushaemuli; procedure, shortened: as §3
# [Candida] auris [25] = Antifungal activity against Candida auris AR Bank # 382 assessed as fungal growth inhibition by double dilution method; assay type: functional; settings: Candidozyma auris; procedure, shortened: as §3
# Saccharomyces cerevisiae [26] = test: Antifungal activity against Saccharomyces cerevisiae AR Bank # 400 assessed as fungal growth inhibition by double dilution method; assay type: functional; procedure, shortened: as §3
# [Candida] auris [27] = Antifungal activity against Candida auris AR Bank # 389 assessed as fungal growth inhibition by double dilution method; assay type: functional; settings: Candidozyma auris; procedure, shortened: as §3
# HepG2 = test: Cytotoxicity against human HepG2 cells assessed as reduction in cell viability upto 31.3 microg/ml; assay type: toxicity, cell-based; settings: dose < 31.3 µg/ml; procedure, shortened: as §2
# [Candida] haemuloni [28] = Antifungal activity against Candida haemulonii AR Bank # 393 assessed as fungal growth inhibition by double dilution method; assay type: functional; settings: Candidozyma haemuli; procedure, shortened: as §3
# Candida duobushaemulonii [29] = test: Antifungal activity against Candida duobushaemulonii AR Bank # 391 assessed as fungal growth inhibition by double dilution method; assay type: functional; settings: Candidozyma duobushaemuli; procedure, shortened: as §3
# Saccharomyces cerevisiae [30] = test: Antifungal activity against Saccharomyces cerevisiae AR Bank # 399 assessed as fungal growth inhibition by double dilution method; assay type: functional; procedure, shortened: as §3
# [Candida] auris [31] = Antifungal activity against Candida auris AR Bank # 386 assessed as fungal growth inhibition by double dilution method; assay type: functional; settings: Candidozyma auris; procedure, shortened: as §3
# [Candida] auris [32] = Antifungal activity against Candida auris AR Bank # 381 assessed as fungal growth inhibition by double dilution method; assay type: functional; settings: Candidozyma auris; procedure, shortened: as §3
# Candida duobushaemulonii [33] = test: Antifungal activity against Candida duobushaemulonii AR Bank # 392 assessed as fungal growth inhibition by double dilution method; assay type: functional; settings: Candidozyma duobushaemuli; procedure, shortened: as §3
# Candida albicans [34] = test: Antibiofilm activity against Candida albicans ATCC 10231 assessed as reduction in biofilm production at 1.96 to 3.9 microg/ml by biofilm formation assay; assay type: functional, organism-based; settings: dose 1.96-3.9 µg/ml
# [Candida] auris [35] = Antifungal activity against Candida auris AR Bank # 390 assessed as fungal growth inhibition by double dilution method; assay type: functional; settings: Candidozyma auris; procedure, shortened: as §3
# Clavispora lusitaniae = test: Antifungal activity against Clavispora lusitaniae AR Bank # 398 assessed as fungal growth inhibition by double dilution method; assay type: functional; procedure, shortened: as §3
smiles,measurement,setting,value
O=C(NNc1cccc(F)c1)c1cnccn1,MIC,Candida albicans [1],3.9 µg/mL
same,MIC,Candida albicans [2],0.98 µg/mL
same,Activity,HEK293,Non-Toxic
same,MIC,Aspergillus fumigatus [3],> 31.3 µg/mL
same,MIC,Candida albicans [4],0.98 µg/mL
same,Activity,J774.A1,Non-Toxic
same,MIC,Nakaseomyces glabratus [5],7.8 µg/mL
same,MIC,Candida albicans [6],0.24 µg/mL
same,MIC,Aspergillus terreus,0.98 µg/mL
same,viability at 31.3 microg/ml,[7],94%
same,MIC,Aspergillus flavus,15.6 µg/mL
same,MIC,Pichia kudriavzevii [8],0.49 µg/mL
same,MIC,Candida albicans [9],0.98 µg/mL
same,MIC,Aspergillus fumigatus [10],> 31.3 µg/mL
same,MIC,[Candida] auris [11],0.98 µg/mL
same,MIC,Aspergillus nidulans,0.98 µg/mL
same,MIC,Aspergillus fumigatus [12],> 31.3 µg/mL
same,MIC,Candida albicans [13],7.8 µg/mL
same,MIC,Cryptococcus neoformans,0.12 µg/mL
same,MIC,[Candida] auris [14],0.98 µg/mL
same,MIC,Nakaseomyces glabratus [15],3.9 µg/mL
same,MIC,Candida albicans [16],1.95 µg/mL
O=C(NNc1ccc(F)cc1F)c1ccccn1,MIC,[Candida] auris [17],0.49 µg/mL
same,MIC,[Candida] auris [18],0.49 µg/mL
same,MIC,Kodamaea ohmeri,0.98 µg/mL
same,MIC,Candida albicans [1],0.98 µg/mL
same,MIC,[Candida] haemuloni [19],0.24 µg/mL
same,MIC,Pichia kudriavzevii [20],≤ 0.06 µg/mL
same,MIC,Candida albicans [2],0.98 µg/mL
same,MIC,[Candida] auris [21],0.49 µg/mL
same,Activity,HEK293,Non-Toxic
same,MIC,Aspergillus fumigatus [3],15.6 µg/mL
same,MIC,[Candida] auris [22],0.12 µg/mL
same,MIC,Candida albicans [4],0.49 µg/mL
same,MIC,[Candida] auris [23],0.12 µg/mL
same,MIC,Candida duobushaemulonii [24],3.9 µg/mL
same,Activity,J774.A1,Non-Toxic
same,MIC,Nakaseomyces glabratus [5],0.98 µg/mL
same,MIC,[Candida] auris [25],0.49 µg/mL
same,MIC,Saccharomyces cerevisiae [26],0.49 µg/mL
same,MIC,[Candida] auris [27],0.24 µg/mL
same,Activity,HepG2,Non-Toxic
same,MIC,Candida albicans [6],0.12 µg/mL
same,MIC,[Candida] haemuloni [28],0.49 µg/mL
same,MIC,Candida duobushaemulonii [29],0.12 µg/mL
same,MIC,Aspergillus terreus,0.98 µg/mL
same,MIC,Aspergillus flavus,15.6 µg/mL
same,MIC,Pichia kudriavzevii [8],0.49 µg/mL
same,MIC,Candida albicans [9],0.49 µg/mL
same,MIC,Saccharomyces cerevisiae [30],0.49 µg/mL
same,MIC,[Candida] auris [31],0.49 µg/mL
same,MIC,[Candida] auris [32],0.49 µg/mL
same,MIC,Aspergillus fumigatus [10],> 31.3 µg/mL
same,MIC,[Candida] auris [11],0.12 µg/mL
same,MIC,Aspergillus nidulans,0.49 µg/mL
same,MIC,Candida duobushaemulonii [33],0.49 µg/mL
same,MIC,Aspergillus fumigatus [12],31.3 µg/mL
same,Activity,Candida albicans [34],inactive
same,MIC,Candida albicans [13],31.3 µg/mL
same,MIC,[Candida] auris [35],0.12 µg/mL
same,MIC,Cryptococcus neoformans,0.24 µg/mL
same,MIC,Clavispora lusitaniae,1.95 µg/mL
same,MIC,[Candida] auris [14],0.49 µg/mL
same,MIC,Nakaseomyces glabratus [15],1.95 µg/mL
same,MIC,Candida albicans [16],1.95 µg/mL
